IC50 data for 13 compounds are collected here from PubChem BioAssay AID463076 (The Scripps Research Institute Molecular Screening Center, 2010).

Active and inactive are the calls of the source.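 How the source made its calls: active means compounds blocking FLT3 kinase activity with IC50 at or below 1000 nM; inactive means IC50 above 1000 nM.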

Receptor-type tyrosine-protein kinase FLT3 (Homo sapiens), sequence (P36888 whole entry, looked up): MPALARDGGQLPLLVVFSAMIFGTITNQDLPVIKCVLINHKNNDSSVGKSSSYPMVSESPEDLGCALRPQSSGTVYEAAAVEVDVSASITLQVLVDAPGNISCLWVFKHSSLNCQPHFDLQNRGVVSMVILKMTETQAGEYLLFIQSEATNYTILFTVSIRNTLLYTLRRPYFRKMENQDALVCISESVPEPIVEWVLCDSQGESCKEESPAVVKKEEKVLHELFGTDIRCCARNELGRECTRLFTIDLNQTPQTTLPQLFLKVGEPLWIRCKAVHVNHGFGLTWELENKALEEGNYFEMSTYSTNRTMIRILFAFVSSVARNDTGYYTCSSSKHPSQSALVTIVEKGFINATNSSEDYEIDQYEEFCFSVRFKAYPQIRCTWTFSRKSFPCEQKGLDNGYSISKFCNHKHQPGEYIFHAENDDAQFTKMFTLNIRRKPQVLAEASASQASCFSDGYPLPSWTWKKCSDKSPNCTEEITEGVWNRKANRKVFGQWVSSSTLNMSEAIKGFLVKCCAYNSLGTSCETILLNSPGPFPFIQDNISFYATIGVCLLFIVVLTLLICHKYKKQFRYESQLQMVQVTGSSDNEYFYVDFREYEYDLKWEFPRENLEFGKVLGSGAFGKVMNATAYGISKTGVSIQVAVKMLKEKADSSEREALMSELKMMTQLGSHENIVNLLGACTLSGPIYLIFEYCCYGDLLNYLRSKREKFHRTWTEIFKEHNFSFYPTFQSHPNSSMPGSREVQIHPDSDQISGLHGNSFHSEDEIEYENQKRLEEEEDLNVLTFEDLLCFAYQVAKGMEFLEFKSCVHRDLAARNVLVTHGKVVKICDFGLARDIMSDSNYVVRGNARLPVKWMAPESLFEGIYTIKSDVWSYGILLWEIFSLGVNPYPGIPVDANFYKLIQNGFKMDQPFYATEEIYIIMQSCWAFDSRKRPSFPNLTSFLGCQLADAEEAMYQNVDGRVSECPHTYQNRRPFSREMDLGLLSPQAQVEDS

The target in this test is Receptor-type tyrosine-protein kinase FLT3 (Homo sapiens) (UniProt P36888). The test can be described thus: inhibitors of human FLT3 tyrosine kinase – biochemical, radioactive 33P-ATP, powder samples, selectivity assay for CK1d inhibitor project, late-stage follow-up (AID 463076). The note with it: purified FLT3, 33P-ATP Abltide filter-binding assay. The procedure, abridged:
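Test system: cell-free kinase reaction; medium: Hepes buffer pH 7.5 with 10 mM MgCl2, DTT, 1% DMSO; also added: 33P-ATP and peptide substrate; compound dosing: 10 doses, 1:3 steps, top 50 µM; times: kinase reaction 120 min at room temperature; measured by: radiometric filter-binding readout; read-out basis: IC50 from signal ratio curve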
As usually defined, the IC50 is the concentration that gives 50% inhibition. Take `FC(F)(F)c1cccc2[nH]c(CNc3nc(N4CCOCC4)nc4c3ncn4-c3ccsc3)nc12`: the IC50 is 262 nM.
In the case of `c1ccc2cc3[nH]c(CNc4nc(N5CCOCC5)nc5c4ncn5-c4ccsc4)nc3cc2c1`, the IC50 is 975 nM.
In the case of `N#Cc1ccc2nc(CNc3nc(N4CCOCC4)nc4c3ncn4-c3ccsc3)[nH]c2c1`, the IC50 is 62 nM.
Turning to `Cc1ccnc(NC(=O)CCCOc2cc(=O)n(C)c3ccccc23)c1`, the IC50 entry is “inactive”.
With `CC(C)n1cnc2c(NCc3nc4c([N+](=O)[O-])cccc4[nH]3)nc(N3CCOCC3)nc21`, the IC50 entry was “inactive”.
Consider `c1ccc2[nH]c(CNc3nc(N4CCOCC4)nc4c3ncn4-c3ccsc3)nc2c1`, for which the IC50 was 100 nM.
For the compound `Fc1ccc2nc(CNc3nc(N4CCOCC4)nc4c3ncn4-c3ccsc3)[nH]c2c1`, the IC50 is 79 nM.
As to `Clc1ccc2nc(CNc3nc(N4CCOCC4)nc4c3ncn4-c3ccsc3)[nH]c2c1`, the IC50 was 301 nM.
Take `O=[N+]([O-])c1cccc2[nH]c(CNc3nc(N4CCOCC4)nc4c3ncn4-c3ccsc3)nc12`: the IC50 is 305 nM.
As to `COc1ccc2nc(CNc3nc(N4CCOCC4)nc4c3ncn4-c3ccsc3)[nH]c2c1`, the IC50 was 14 nM.
Turning to `FC(F)(F)c1ccc2nc(CNc3nc(N4CCOCC4)nc4c3ncn4-c3ccsc3)[nH]c2c1`, the IC50 was 509 nM.
As to `O=[N+]([O-])c1ccc2nc(CNc3nc(N4CCOCC4)nc4c3ncn4-c3ccsc3)[nH]c2c1`, the IC50 is 240 nM.
Next, `CCOC(=O)c1cccc2[nH]c(CNc3nc(N4CCOCC4)nc4c3ncn4-c3ccsc3)nc12`: 548 nM.
